Laboratory results from ChEMBL document CHEMBL1122632, “Synthesis and antitumor activity of cis-dichloroplatinum (II)-N-aminated nucleoside complexes” (J Med Chem, 1984).
Where “and” joins values, the source holds several entries; their conditions need not be identical. Equal values may be shown once.

Tests used:
L1210 [1] = test: Ratio of median survival time of the mice bearing L1210 cells in treated(T) vs. control(C) at a dose of 25 mg/kg x 2 days; assay type: functional, organism-based; set-up: dose 25 mg/kg; conditions: Mus musculus
In short: (§1)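 (BALB/c × DBA/2)F1 mice (20 g) were implanted ip with 10^4 L1210 cells. Compounds in saline (0.2 mL) were given ip on days 1 and 5; doses above 100 mg/kg were homogenized with Nikkol (7× by weight). Activity was scored as median survival time of treated mice and expressed as T/C, the ratio of treated to control median survival time.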

L1210 [2] = test: Median survival time (MST) of mice bearing L1210 cells was determined at a dose of 800 mg/kg x 2 days administered ip.; assay type: functional, organism-based; set-up: dose 800 mg/kg; conditions: Mus musculus; in short: as §1
L1210 [3] = test: Median survival time (MST) of mice bearing L1210 cells was determined at a dose of 25 mg/kg x 2 days administered ip.; assay type: functional, organism-based; set-up: dose 25 mg/kg; conditions: Mus musculus; in short: as §1
L1210 [4] = test: Ratio of median survival time of the mice bearing L1210 cells in treated(T) vs. control(C) at a dose of 800 mg/kg x 2 days; assay type: functional, organism-based; set-up: dose 800 mg/kg; conditions: Mus musculus; in short: as §1
L1210 [5] = test: Ratio of median survival time of the mice bearing L1210 cells in treated(T) vs. control(C) at a dose of 100 mg/kg x 2 days; assay type: functional, organism-based; set-up: dose 100 mg/kg; conditions: Mus musculus; in short: as §1
L1210 [6] = test: Median survival time (MST) of mice bearing L1210 cells was determined at a dose of 50 mg/kg x 2 days administered ip.; assay type: functional, organism-based; set-up: dose 50 mg/kg; conditions: Mus musculus; in short: as §1
L1210 [7] = test: Ratio of median survival time of the mice bearing L1210 cells in treated(T) vs. control(C) at a dose of 200 mg/kg x 2 days; assay type: functional, organism-based; set-up: dose 200 mg/kg; conditions: Mus musculus; in short: as §1
L1210 [8] = test: Ratio of median survival time of the mice bearing L1210 cells in treated(T) vs. control(C) at a dose of 50 mg/kg x 2 days; assay type: functional, organism-based; set-up: dose 50 mg/kg; conditions: Mus musculus; in short: as §1
L1210 [9] = test: Median survival time (MST) of mice bearing L1210 cells was determined at a dose of 200 mg/kg x 2 days administered ip.; assay type: functional, organism-based; set-up: dose 200 mg/kg; conditions: Mus musculus; in short: as §1
L1210 [10] = test: Median survival time (MST) of mice bearing L1210 cells was determined at a dose of 100 mg/kg x 2 days administered ip.; assay type: functional, organism-based; set-up: dose 100 mg/kg; conditions: Mus musculus; in short: as §1
L1210 [11] = test: Median survival time (MST) of mice bearing L1210 cells was determined at a dose of 115 mg/kg x 2 days administered ip; Toxic.; assay type: functional, organism-based; set-up: dose 115 mg/kg; conditions: Mus musculus; in short: as §1
L1210 [12] = test: Median survival time (MST) of mice bearing L1210 cells was determined at a dose of 2 mg/kg x 2 days administered ip; Toxic.; assay type: functional, organism-based; set-up: dose 2 mg/kg; conditions: Mus musculus; in short: as §1
Mus musculus [13] = test: Blood urea nitrogen values in ICR mice after intraperitoneal administration at an equivalent molar dose of the LD50 of […](13 mg/kg) on day 6; assay type: functional, organism-based
In short: (§2)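 ICR mice (25-30 weeks, 39 ± 4 g), 5-6 per group, given one ip dose of 0.043 mmol/kg, equimolar to 13 mg/kg cis-DDP. On days 3, 6 and 9, blood was drawn from the heart under ether anesthesia and stored frozen. BUN was measured later by a modified urease indophenol method. Results are mean ± SD, mg/100 mL blood, compared with untreated controls.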

Mus musculus [14] = test: Effect on kidney weight in ICR mice was determined after intraperitoneal administration on day 3; assay type: functional, organism-based
In short: (§3)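 ICR mice (25-30 weeks, 39 ± 4 g), 5-6 per group, given one ip dose of 0.043 mmol/kg, equimolar to 13 mg/kg cis-DDP. Body and kidney weights were taken on days 3, 6 and 9 and compared with untreated controls. Weights are paired, mean ± SD.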

L1210 [15] = test: Median survival time (MST) of mice bearing L1210 cells was determined at a dose of 300 mg/kg x 2 days administered ip.; assay type: functional, organism-based; set-up: dose 300 mg/kg; conditions: Mus musculus; in short: as §1
Mus musculus [16] = test: Effect on body weight in ICR mice was determined after intraperitoneal administration on day 3; assay type: functional, organism-based; in short: as §3
Mus musculus [17] = test: Blood urea nitrogen values in ICR mice after intraperitoneal administration at an equivalent molar dose of the LD50 of […](13 mg/kg) on day 3; assay type: functional, organism-based; in short: as §2
L1210 [18] = test: Median survival time (MST) of mice bearing L1210 cells was determined at a dose of 10 mg/kg x 2 days administered ip.; assay type: functional, organism-based; set-up: dose 10 mg/kg; conditions: Mus musculus; in short: as §1
Mus musculus [19] = test: Effect on kidney weight in ICR mice was determined after intraperitoneal administration on day 9; assay type: functional, organism-based; in short: as §3
Mus musculus [20] = test: Effect on kidney weight in ICR mice was determined after intraperitoneal administration on day 6; assay type: functional, organism-based; in short: as §3
Mus musculus [21] = test: Blood urea nitrogen values in ICR mice after intraperitoneal administration at an equivalent molar dose of the LD50 of […](13 mg/kg) on day 9; assay type: functional, organism-based; in short: as §2
Mus musculus [22] = test: Effect on body weight in ICR mice was determined after intraperitoneal administration on day 9; assay type: functional, organism-based; in short: as §3
L1210 [23] = test: Ratio of median survival time of the mice bearing L1210 cells in treated(T) vs. control(C) at a dose of 300 mg/kg x 2 days; assay type: functional, organism-based; set-up: dose 300 mg/kg; conditions: Mus musculus; in short: as §1
L1210 [24] = test: Ratio of median survival time of the mice bearing L1210 cells in treated(T) vs. control(C) at a dose of 10 mg/kg x 2 days; assay type: functional, organism-based; set-up: dose 10 mg/kg; conditions: Mus musculus; in short: as §1
Mus musculus [25] = test: Effect on body weight in ICR mice was determined after intraperitoneal administration on day 6; assay type: functional, organism-based; in short: as §3
L1210 [26] = test: Ratio of median survival time of the mice bearing L1210 cells in treated(T) vs. control(C) at a dose of 900 mg/kg x 2 days; assay type: functional, organism-based; set-up: dose 900 mg/kg; conditions: Mus musculus; in short: as §1
L1210 [27] = test: Median survival time (MST) of mice bearing L1210 cells was determined at a dose of 600 mg/kg x 2 days administered ip.; assay type: functional, organism-based; set-up: dose 600 mg/kg; conditions: Mus musculus; in short: as §1
L1210 [28] = test: Median survival time (MST) of mice bearing L1210 cells was determined at a dose of 900 mg/kg x 2 days administered ip.; assay type: functional, organism-based; set-up: dose 900 mg/kg; conditions: Mus musculus; in short: as §1
L1210 [29] = test: Ratio of median survival time of the mice bearing L1210 cells in treated(T) vs. control(C) at a dose of 600 mg/kg x 2 days; assay type: functional, organism-based; set-up: dose 600 mg/kg; conditions: Mus musculus; in short: as §1
L1210 [30] = test: Median survival time (MST) of mice bearing L1210 cells was determined at a dose of 59 mg/kg x 2 days administered ip; Toxic.; assay type: functional, organism-based; set-up: dose 59 mg/kg; conditions: Mus musculus; in short: as §1
L1210 [31] = test: Ratio of median survival time of the mice bearing L1210 cells in treated(T) vs. control(C) at a dose of 112 mg/kg x 2 days; assay type: functional, Mus musculus
In short: (§4)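 (BALB/c x DBA/2)F1 mice, 20 g, implanted ip with 10^4 L1210 cells. Test samples in saline (0.2 mL) given ip on days 1 and 5 after tumor inoculation; doses above 100 mg/kg homogenized with Nikkol (7 times by weight) as vehicle. Activity from median survival time of treated group versus control group (T/C).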

L1210 [32] = test: Ratio of median survival time of the mice bearing L1210 cells in treated(T) vs. control(C) at a dose of 30 mg/kg x 2 days; assay type: functional, Mus musculus; in short: as §4
L1210 [33] = test: Median survival time (MST) of mice bearing L1210 cells was determined at a dose of 2 mg/kg x 2 days administered ip.; assay type: functional, Mus musculus; in short: as §4
L1210 [34] = test: In vitro inhibition of L1210 (murine leukemia) cell growth.; assay type: functional, cell-based, Mus musculus
In short: (§5)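 L1210 cells (10^5 in 1 mL) were grown in RPMI 1640 with 10% FCS and kanamycin, at 37 °C in CO2, for 48 h. Compounds were heated at 110 °C for 8 h, dissolved in medium and tested at ≥6 concentrations. Viability was scored by 0.17% Trypan blue exclusion against drug-free controls. IC50 was the concentration halving living cell number, taken from the log-probit dose-response curve.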

L1210 [35] = test: Median survival time (MST) of mice bearing L1210 cells was determined at a dose of 114 mg/kg x 2 days administered ip.; assay type: functional, Mus musculus; in short: as §4
L1210 [36] = test: In vitro inhibitory effect on growth of L1210 cells; 1.5*10e-3; assay type: functional, cell-based; conditions: Mus musculus; in short: as §5
[37] = Mus musculus, L1210, read-out: IC50

5-amino-1-beta-D-ribofuranosylimidazole-4-carboxamide-dichloroplatinum (II)
T/C (L1210 [1]): 100%
MST (L1210 [2]): 10 days
MST (L1210 [3]): 9 days
T/C (L1210 [4]): 125%
T/C (L1210 [5]): 111%
MST (L1210 [6]): 9 days
T/C (L1210 [7]): 122%
T/C (L1210 [8]): 100%
MST (L1210 [9]): 11 days
MST (L1210 [10]): 10 days

3-amino-cytidine hydrochloridecis-DDP
MST (L1210 [11]): Toxic
MST (L1210 [12]): Toxic

3-aminocytidine-dichloroplatinum (II)
Blood urea nitrogen (Mus musculus [13]): 26.3 mg 100ml-1
Kidney weight (Mus musculus [14]): 545
MST (L1210 [15]): 11 days
Body weight (Mus musculus [16]): 35.6
Blood urea nitrogen (Mus musculus [17]): 22 mg 100ml-1
T/C (L1210 [1]): 125%
MST (L1210 [3]): 10 days
MST (L1210 [18]): 9.5 days
Kidney weight (Mus musculus [19]): 571
Kidney weight (Mus musculus [20]): 637
Blood urea nitrogen (Mus musculus [21]): 28.7 mg 100ml-1
T/C (L1210 [5]): 131%
Body weight (Mus musculus [22]): 36.5
MST (L1210 [6]): 10 days
T/C (L1210 [7]): 138%
T/C (L1210 [8]): 125%
T/C (L1210 [23]): 138%
T/C (L1210 [24]): 119%
Body weight (Mus musculus [25]): 39.9
MST (L1210 [9]): 11 days
MST (L1210 [10]): 10.5 days

3-aminotubercidin-dichloroplatinum (II) [listing 1 of 2 here]
Blood urea nitrogen (Mus musculus [13]): 22.8 mg 100ml-1
Kidney weight (Mus musculus [14]): 587
MST (L1210 [15]): 12 days
Body weight (Mus musculus [16]): 38.4
T/C (L1210 [26]): 156%
Blood urea nitrogen (Mus musculus [17]): 24 mg 100ml-1
T/C (L1210 [1]): 125%
MST (L1210 [3]): 10 days
MST (L1210 [18]): 9 days
Kidney weight (Mus musculus [19]): 750
Kidney weight (Mus musculus [20]): 686
Blood urea nitrogen (Mus musculus [21]): 26.3 mg 100ml-1
MST (L1210 [27]): 12.5 days
MST (L1210 [28]): 12.5 days
T/C (L1210 [5]): 144%
Body weight (Mus musculus [22]): 40
MST (L1210 [6]): 10.5 days
T/C (L1210 [7]): 144%
T/C (L1210 [8]): 131%
T/C (L1210 [29]): 156%
T/C (L1210 [23]): 150%
T/C (L1210 [24]): 112%
Body weight (Mus musculus [25]): 39.4
MST (L1210 [9]): 11.5 days
MST (L1210 [10]): 11.5 days

3-amino-2'-deoxycytidine hydrochloridecis-DDP
MST (L1210 [30]): Toxic
MST (L1210 [12]): Toxic

N=c1ccn([C@@H]2O[C@H](CO)[C@@H](O)[C@@H]2O)c(=O)n1N
T/C (L1210 [31]): 100%
T/C (L1210 [32]): 95%
MST (L1210 [33]): 9.5 days
IC50 (L1210 [34]; [37]): 45 µg/mL
MST (L1210 [35]): 10 days
IC50 (L1210 [36]): 1530 µM

3-aminotubercidin-dichloroplatinum (II) [listing 2 of 2 here]
IC50 (L1210 [34]; l1210): 4.9 µg/mL
IC50 (L1210 [34]; l1210, read-out: IC50): 8.96 µM

N=c1ccn([C@@H]2O[C@H](CO)[C@@H](O)[C@H]2O)c(=O)n1N
IC50 (L1210 [34]; [37]): 400 µg/mL and 1.36 mM
